For one series, the target named is T1, AI-BP (Mus musculus, UniProt Q8K4Z3).
T1 sequence (Q8K4Z3 25-282): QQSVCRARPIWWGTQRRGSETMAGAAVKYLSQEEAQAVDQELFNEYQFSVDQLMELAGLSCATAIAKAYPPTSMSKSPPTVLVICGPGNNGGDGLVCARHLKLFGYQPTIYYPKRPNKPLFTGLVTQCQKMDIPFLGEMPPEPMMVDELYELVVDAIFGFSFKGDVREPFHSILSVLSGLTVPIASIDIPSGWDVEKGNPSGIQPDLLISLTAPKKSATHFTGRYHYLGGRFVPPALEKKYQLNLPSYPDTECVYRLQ
The experiment in a line: isothermal titration calorimetry. Format: binding. The note with it: 100 mM HEPES pH 7.5, 100 mM NaCl, 25°C. In a few lines: (§1)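 Isothermal titrations were run at 25°C, with Tm0922 also tested at 55°C, in 100 mM HEPES pH 7.5 with 100 mM NaCl. Purified protein was in the cell at 70-130 μM. Metabolite ligands from the NAD-related and thymine-related sets were titrated to final concentrations 1.2 to 5 times the protein concentration. Binding parameters were taken from curves fitted to the titration profiles.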
In general terms: In ITC the heat of successive injections is recorded.

Another series addresses T2, Tm0922 (Thermotoga maritima, UniProt Q9X024).
T2 sequence (Q9X024 1-490): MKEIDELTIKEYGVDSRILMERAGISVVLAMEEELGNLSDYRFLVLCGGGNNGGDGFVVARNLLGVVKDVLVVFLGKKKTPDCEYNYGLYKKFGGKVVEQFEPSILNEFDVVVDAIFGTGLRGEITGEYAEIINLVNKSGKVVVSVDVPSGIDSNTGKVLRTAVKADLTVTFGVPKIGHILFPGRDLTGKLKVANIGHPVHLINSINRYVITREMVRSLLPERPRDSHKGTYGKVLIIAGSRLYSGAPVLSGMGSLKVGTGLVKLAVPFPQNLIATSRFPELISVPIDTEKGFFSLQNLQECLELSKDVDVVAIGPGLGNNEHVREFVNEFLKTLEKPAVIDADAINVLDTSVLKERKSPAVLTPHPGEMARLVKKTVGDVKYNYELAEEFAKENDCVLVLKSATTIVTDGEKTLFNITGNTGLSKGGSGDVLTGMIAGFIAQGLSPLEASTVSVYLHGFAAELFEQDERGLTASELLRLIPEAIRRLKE
The experiment in a line: isothermal titration calorimetry. The class given is binding. In a few lines:
as §1

In series [1] the target is T3, YxkO (Bacillus subtilis, UniProt P94368).
T3 sequence (P94368 1-276): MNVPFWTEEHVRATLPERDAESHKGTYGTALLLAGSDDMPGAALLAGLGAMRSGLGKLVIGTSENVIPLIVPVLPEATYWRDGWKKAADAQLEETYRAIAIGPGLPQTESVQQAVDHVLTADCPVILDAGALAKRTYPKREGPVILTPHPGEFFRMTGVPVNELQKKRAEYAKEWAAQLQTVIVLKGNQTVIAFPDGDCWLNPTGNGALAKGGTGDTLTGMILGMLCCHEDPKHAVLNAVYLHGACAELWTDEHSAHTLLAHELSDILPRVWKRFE
The experiment in a line: isothermal titration calorimetry. Format: binding. In a few lines: as §1

Series [2] has as its target T3, YxkO. The experiment in a line: crystal structure. The note with it: ATP-binding site, Mg2+.
For series [3], the target named is T3, YxkO. In words: crystal structure. The class given is binding. The note with it: kinase substrate site, AMP/Mg2+ in ATP site; dehydratase substrate.
Substrate in series [4]: Nc1ncnc2c1ncn2[C@@H]1O[C@H](COP(=O)(O)OP(=O)(O)O)[C@@H](O)[C@H]1O
The experiment in a line: purified protein. The class given is biochemical, Bacillus subtilis. The following applies: co-substrate NADHX, 25°C, varied: cofactor.

Substrate in series [5]: NC(=O)C1=CN([C@@H]2O[C@H](COP(=O)(O)OP(=O)(O)OC[C@H]3O[C@@H](n4cnc5c(N)ncnc54)[C@H](O)[C@@H]3O)[C@@H](O)[C@H]2O)C(O)CC1
The experiment in a line: purified protein. The class given is biochemical, Bacillus subtilis. The note with it: co-substrate ADP, 25°C.

Where two headings read alike, the source gives them in different places.

On to `Nc1ncnc2c1ncn2[C@@H]1O[C@H](COP(=O)(O)OP(=O)(O)OC[C@H]2OC(O)[C@H](O)[C@@H]2O)[C@@H](O)[C@H]1O` (stereo partly shown) [ADPR], for which the dissociation constant Kd on AI-BP is 451 ± 30.8 µM; on Tm0922 (100 mM HEPES pH 7.5, 100 mM NaCl, 25°C (55°C also tested), likely YjeF_N site) it was 5.1 ± 0.4 µM. In the case of `Nc1ncnc2c1ncn2[C@@H]1O[C@H](COP(=O)(O)OP(=O)(O)OP(=O)(O)O)[C@@H](O)[C@H]1O` [ATP], at YxkO [1], binding was put at a Kd of 595 ± 134 µM.

`Nc1ncnc2c1ncn2[C@@H]1O[C@H](COP(=O)(O)OP(=O)(O)OC[C@H]2O[C@@H]([n+]3cccc(C(=O)O)c3)[C@H](O)[C@@H]2O)[C@@H](O)[C@H]1OP(=O)(O)O` [NAADP] had a Kd on Tm0922 of 105 ± 11.1 µM. With `Nc1ncnc2c1ncn2[C@@H]1O[C@H](COP(=O)(O)OP(=O)([O-])OC[C@H]2O[C@@H]([n+]3cccc(C(=O)O)c3)[C@H](O)[C@@H]2O)[C@@H](O)[C@H]1O` [NAAD], the “crystal structure (cocktail soak)” value on YxkO [2] was “nicotinic acid adenine dinucleotide (NAAD) is bound in the same position”. As for `NC(=O)C1=CN([C@@H]2O[C@H](COP(=O)(O)OP(=O)(O)OC[C@H]3O[C@@H](n4cnc5c(N)ncnc54)[C@H](O)[C@@H]3O)[C@@H](O)[C@H]2O)C=CC1` [NADH], the Kd on YxkO [1] stood at 9.6 ± 0.7 µM.

For the molecule `NC(=O)C1=CN([C@@H]2O[C@H](COP(=O)(O)OP(=O)(O)OC[C@H]3O[C@@H](n4cnc5c(N)ncnc54)[C@H](OP(=O)(O)O)[C@@H]3O)[C@@H](O)[C@H]2O)C(O)CC1` (stereo partly shown) [NADPHX], the “crystal structure (ATP/Mg2+ co-crystal soaked with NADPH)” value on YxkO [3] is reported as “Coordination of NADPHX in the active site of YxkO”. As to `NC(=O)C1=CN([C@@H]2O[C@H](COP(=O)(O)OP(=O)(O)OC[C@H]3O[C@@H](n4cnc5c(N)ncnc54)[C@H](OP(=O)(O)O)[C@@H]3O)[C@@H](O)[C@H]2O)C=CC1` [NADPH], the Kd at Tm0922 was 5.3 ± 1.2 µM.

`NC(=O)c1ccc[n+]([C@@H]2O[C@H](COP(=O)(O)OP(=O)(O)OC[C@H]3O[C@@H](n4cnc5c(N)ncnc54)[C@H](OP(=O)(O)O)[C@@H]3O)[C@@H](O)[C@H]2O)c1` [NADP] came in with a Kd on Tm0922 of 6 ± 0.9 µM. On to `NC(=O)c1ccc[n+]([C@@H]2O[C@H](COP(=O)(O)OP(=O)(O)OC[C@H]3O[C@@H](n4cnc5c(N)ncnc54)[C@H](O)[C@@H]3O)[C@@H](O)[C@H]2O)c1` [NAD], for which, on YxkO [2], the “crystal structure (cocktail soak)” value was “YxkO and Tm0922 crystals soaked with cocktail G contained NAD in the predicted ATP-binding site”.

B1: YxkO (Bacillus subtilis subsp. subtilis str. 168) (protein)
chain: T3 sequence (P94368 1-276)
Consider B1, for which, in the series “purified protein [4]”, the Michaelis constant (Km) was 6.43 ± 0.49 µM and the catalytic constant (kcat) came to 0.35 ± 0.01 s⁻¹. Besides, the catalytic constant (kcat) in “purified protein [5]” was 0.35 ± 0.01 s⁻¹.

The term Kd denotes the concentration at which binding is half-saturated. Read a high Kd as weaker binding. In general, Km refers to the substrate concentration at which the rate is half of its maximum. Usually kcat stands for the maximal rate divided by the concentration of active sites.

The record behind these values is publication PMC3472112 (Structure (London, England : 1993), 2012).
